According to ChEMBL document CHEMBL5674883, “The Heterochromatin Landscape in Migrating Cells and the Importance of H3K27me3 for Associated Transcriptome Alterations” (Cells, 2018):

Key:
Format in all cases: cell-based
[1] = molecular target: T1, RNA polymerase II (Mus musculus) (UniProt P08775+Q8CFI7+P97760+A0A3Q4L2S8+Q80UW8+P61219+P62488+Q923G2+P60898+O08740+Q63871+P62876); test: Inhibition of RNA polymerase II in mouse B16-F1 migrating cells assessed as fold change in Trappc8-RNA stability at 0.1 mM measured by […] analysis relative to control cells
[2] = molecular target: T1, RNA polymerase II (Mus musculus); test: Inhibition of RNA polymerase II in mouse B16-F1 migrating cells assessed as fold change in Kcnab2-RNA stability at 0.1 mM measured by ChIP-seq analysis relative to control cells
In short: (§1)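 Mouse B16-F1 melanoma cells grown to confluence on fibronectin in DMEM/10% FCS at 37 °C, 7% CO2. Migration induced by multiple scratches and 3 h incubation; unscratched controls. DRB 0.1 mM added 3 h before lysis. RNA from poly A-selected mRNA was sequenced (RNA-seq, three replicates per DRB group). Fold change computed for DRB-treated migrating vs DRB-treated control cells; cutoffs fold change >1.3, FDR <0.05.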

[3] = molecular target: T1, RNA polymerase II (Mus musculus); test: Inhibition of RNA polymerase II in mouse B16-F1 migrating cells assessed as fold change in Rpl27-RNA stability at 0.1 mM measured by […] analysis relative to control cells
[4] = molecular target: T1, RNA polymerase II (Mus musculus); test: Inhibition of RNA polymerase II in mouse B16-F1 migrating cells assessed as fold change in Grhpr-RNA stability at 0.1 mM measured by ChIP-seq analysis relative to control cells
[5] = molecular target: T1, RNA polymerase II (Mus musculus); test: Inhibition of RNA polymerase II in mouse B16-F1 migrating cells assessed as fold change in G6pc3-RNA stability at 0.1 mM measured by ChIP-seq analysis relative to control cells; in short: as §1
[6] = molecular target: T1, RNA polymerase II (Mus musculus); test: Inhibition of RNA polymerase II in mouse B16-F1 migrating cells assessed as fold change in Stx8-RNA stability at 0.1 mM measured by […] analysis relative to control cells
[7] = molecular target: T1, RNA polymerase II (Mus musculus); test: Inhibition of RNA polymerase II in mouse B16-F1 migrating cells assessed as fold change in Gria4-RNA stability at 0.1 mM measured by ChIP-seq analysis relative to control cells
[8] = molecular target: T1, RNA polymerase II (Mus musculus); test: Inhibition of RNA polymerase II in mouse B16-F1 migrating cells assessed as fold change in Slc27a3-RNA stability at 0.1 mM measured by […] analysis relative to control cells
[9] = molecular target: T1, RNA polymerase II (Mus musculus); test: Inhibition of RNA polymerase II in mouse B16-F1 migrating cells assessed as fold change in Cul4b-RNA stability at 0.1 mM measured by […] analysis relative to control cells; in short: as §1
[10] = molecular target: T1, RNA polymerase II (Mus musculus); test: Inhibition of RNA polymerase II in mouse B16-F1 migrating cells assessed as fold change in Arf6-RNA stability at 0.1 mM measured by […] analysis relative to control cells
[11] = molecular target: T1, RNA polymerase II (Mus musculus); test: Inhibition of RNA polymerase II in mouse B16-F1 migrating cells assessed as fold change in Otud6b-RNA stability at 0.1 mM measured by […] analysis relative to control cells
[12] = molecular target: T1, RNA polymerase II (Mus musculus); test: Inhibition of RNA polymerase II in mouse B16-F1 migrating cells assessed as fold change in Zfp280c-RNA stability at 0.1 mM measured by […] analysis relative to control cells
[13] = molecular target: Histone-lysine N-methyltransferase EZH2 (Mus musculus) (UniProt Q61188); test: Inhibition of EZH2 in mouse B16-F1 migrating cells assessed as fold change in H3K27me3-buffered regulated Itpk1-mRNA expression at 3 uM measured by […] analysis relative to control cells
Chain of Histone-lysine N-methyltransferase EZH2 (Mus musculus) (Q61188 whole entry): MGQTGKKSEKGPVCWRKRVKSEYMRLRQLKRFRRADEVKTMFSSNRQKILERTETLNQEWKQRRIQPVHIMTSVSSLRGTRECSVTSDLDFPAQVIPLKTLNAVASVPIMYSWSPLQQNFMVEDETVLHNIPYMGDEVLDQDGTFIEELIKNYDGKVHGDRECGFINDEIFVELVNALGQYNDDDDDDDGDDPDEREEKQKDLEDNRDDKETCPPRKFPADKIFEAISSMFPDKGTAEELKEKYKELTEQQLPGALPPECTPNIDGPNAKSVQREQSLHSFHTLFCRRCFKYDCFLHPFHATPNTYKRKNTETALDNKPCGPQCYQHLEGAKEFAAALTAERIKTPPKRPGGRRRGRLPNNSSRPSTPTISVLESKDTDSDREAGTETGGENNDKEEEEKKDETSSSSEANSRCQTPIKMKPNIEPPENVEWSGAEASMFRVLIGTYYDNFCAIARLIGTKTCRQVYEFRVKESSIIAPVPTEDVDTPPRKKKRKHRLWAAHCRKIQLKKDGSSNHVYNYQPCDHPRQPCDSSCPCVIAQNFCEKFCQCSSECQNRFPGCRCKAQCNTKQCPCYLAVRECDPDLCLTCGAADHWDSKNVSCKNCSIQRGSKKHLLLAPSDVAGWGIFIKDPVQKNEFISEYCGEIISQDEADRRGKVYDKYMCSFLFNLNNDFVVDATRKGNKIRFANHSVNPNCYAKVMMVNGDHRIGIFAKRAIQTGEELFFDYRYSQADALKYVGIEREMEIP
In short: (§2)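 Confluent B16-F1 cells on fibronectin-coated plates, cultured at 37 °C and 7% CO2, were scratched at multiple sites to induce migration. They were then held 3 h in growth medium containing 3 µM GSK343, with the inhibitor added 3 h before lysis. Unscratched cells served as controls. Poly A mRNA was analysed by RNA-seq (n=3 GSK343, n=5 controls). Linear models removed batch effects, and buffered genes were those altered only under GSK343 (FDR <0.05, fold change >1.3).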

[14] = molecular target: Histone-lysine N-methyltransferase EZH2 (Mus musculus) (UniProt Q61188); test: Inhibition of EZH2 in mouse B16-F1 migrating cells assessed as fold change in H3K27me3-buffered regulated Arid4a-mRNA expression at 3 uM measured by ChIP-seq analysis relative to control cells; in short: as §2
[15] = molecular target: Histone-lysine N-methyltransferase EZH2 (Mus musculus) (UniProt Q61188); test: Inhibition of EZH2 in mouse B16-F1 migrating cells assessed as fold change in H3K27me3-buffered regulated Tead4-mRNA expression at 3 uM measured by […] analysis relative to control cells
In short: (§3)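 Confluent B16-F1 cells on fibronectin-coated plates were scratched at multiple sites, washed once with DMEM and left to migrate 3 h in growth medium (37 °C, 7% CO2); unscratched cells served as control. GSK343 (3 µM) was added 3 h before lysis. Poly A mRNA was sequenced (RNA-seq), with 5 replicates for untreated and 3 for treated cells. Differential expression was called by linear model with batch correction, at FDR <0.05 and fold change ≥1.3.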

[16] = molecular target: Histone-lysine N-methyltransferase EZH2 (Mus musculus) (UniProt Q61188); test: Inhibition of EZH2 in mouse B16-F1 migrating cells assessed as fold change in H3K27me3-buffered regulated Map3k1-mRNA expression at 3 uM measured by […] analysis relative to control cells; in short: as §2
[17] = molecular target: Histone-lysine N-methyltransferase EZH2 (Mus musculus) (UniProt Q61188); test: Inhibition of EZH2 in mouse B16-F1 migrating cells assessed as fold change in H3K27me3-buffered regulated 5031439G07Rik-mRNA expression at 3 uM measured by […] analysis relative to control cells; in short: as §2
[18] = molecular target: Histone-lysine N-methyltransferase EZH2 (Mus musculus) (UniProt Q61188); test: Inhibition of EZH2 in mouse B16-F1 migrating cells assessed as fold change in H3K27me3-buffered regulated Zc3h7a-mRNA expression at 3 uM measured by […] analysis relative to control cells; in short: as §3
[19] = molecular target: Histone-lysine N-methyltransferase EZH2 (Mus musculus) (UniProt Q61188); test: Inhibition of EZH2 in mouse B16-F1 migrating cells assessed as fold change in H3K27me3-buffered regulated Tuba4a-mRNA expression at 3 uM measured by […] analysis relative to control cells; in short: as §3
[20] = molecular target: Histone-lysine N-methyltransferase EZH2 (Mus musculus) (UniProt Q61188); test: Inhibition of EZH2 in mouse B16-F1 migrating cells assessed as fold change in H3K27me3-buffered regulated Dzip3-mRNA expression at 3 uM measured by […] analysis relative to control cells; in short: as §2
[21] = molecular target: Histone-lysine N-methyltransferase EZH2 (Mus musculus) (UniProt Q61188); test: Inhibition of EZH2 in mouse B16-F1 migrating cells assessed as fold change in H3K27me3-buffered regulated Fam60a-mRNA expression at 3 uM measured by […] analysis relative to control cells; in short: as §2
[22] = molecular target: Histone-lysine N-methyltransferase EZH2 (Mus musculus) (UniProt Q61188); test: Inhibition of EZH2 in mouse B16-F1 migrating cells assessed as fold change in H3K27me3-buffered regulated Irf1-mRNA expression at 3 uM measured by […] analysis relative to control cells; in short: as §2
[23] = molecular target: Histone-lysine N-methyltransferase EZH2 (Mus musculus) (UniProt Q61188); test: Inhibition of EZH2 in mouse B16-F1 migrating cells assessed as fold change in H3K27me3-buffered regulated Dlg4-mRNA expression at 3 uM measured by ChIP-seq analysis relative to control cells; in short: as §2
[24] = molecular target: Histone-lysine N-methyltransferase EZH2 (Mus musculus) (UniProt Q61188); test: Inhibition of EZH2 in mouse B16-F1 migrating cells assessed as fold change in H3K27me3-buffered regulated 1700027J19Rik-mRNA expression at 3 uM measured by […] analysis relative to control cells; in short: as §2

Q: `OC[C@H]1O[C@@H](n2cnc3cc(Cl)c(Cl)cc32)[C@H](O)[C@@H]1O` was tested. Which log2FC [1] did it give?
A: Its log2FC is -0.62.

Q: And the log2FC [2]?
A: The log2FC was 0.49.

Q: What about the log2FC [3] of the same compound?
A: The log2FC was 0.51.

Q: What about the log2FC [4] of the same compound?
A: The log2FC was 1.02.

Q: And the log2FC [5]?
A: The log2FC was 0.51.

Q: And the log2FC [6]?
A: Its log2FC is 0.48.

Q: And the log2FC [7]?
A: Its log2FC is -0.5.

Q: What about the log2FC [8] of the same compound?
A: Its log2FC is 0.65.

Q: What about the log2FC [9] of the same compound?
A: Its log2FC is -0.49.

Q: And the log2FC [10]?
A: The log2FC was -0.51.

Q: What about the log2FC [11] of the same compound?
A: Its log2FC is -0.6.

Q: What about the log2FC [12] of the same compound?
A: The log2FC was -0.98.

Q: Which results are given for `CCCc1cc(C)[nH]c(=O)c1CNC(=O)c1cc(-c2ccnc(N3CCN(C)CC3)c2)cc2c1cnn2C(C)C`?
A: log2FC [13]: 0.51; log2FC [14]: -0.47; log2FC [15]: 0.38; log2FC [16]: -0.53; log2FC [17]: 0.45; log2FC [18]: -0.42; log2FC [19]: 0.42; log2FC [20]: -0.4; log2FC [21]: -0.61; log2FC [22]: -0.62; log2FC [23]: 0.39; log2FC [24]: 0.73
